From ChEMBL document CHEMBL1145986, “Dual protein farnesyltransferase-geranylgeranyltransferase-I inhibitors as potential cancer chemotherapeutic agents” (J Med Chem, 2003)

Legend:
[1] = molecular target: T1, Protein farnesyltransferase (Homo sapiens, UniProt P49354+P49356); assay: Concentration required to inhibit recombinant human farnesyltransferase (FTase) catalyzed incorporation of [3H]FPP into recombinant Ras-CVIM.; format: protein-complex assay
[2] = molecular target: T2, Geranylgeranyl transferase type I (Homo sapiens, UniProt P49354+P53609); assay: Concentration required to inhibit recombinant human geranylgeranyl transferase type I (GGTase-I) catalyzed incorporation of [3H]GGPP to the C-terminus of human K-Ras.; format: protein-complex assay
Method in brief: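 Human GGTase-I transferring [3H]GGPP onto a biotinylated peptide matching the human K-Ras C-terminus. IC50 is the concentration giving 50% inhibition of incorporation. For the GGPP-competition check, IC50 was also determined at 20, 100 and 500 nM GGPP. Data with n > 2 are given as mean ± SEM.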

[3] = molecular target: Protein farnesyl/geranylgeranyl transferase (Homo sapiens, UniProt P49354+P49356+P53609); assay: Inhibition of K-Ras processing, farnesylation and/or geranylgeranylation in human PSN1 cells; format: functional, cell-based
Method in brief: (§1)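 PSN-1 pancreatic carcinoma cells were exposed to inhibitor for 24 h. Lysates were run on SDS-PAGE and Western blotted with antibodies to hDJ2, Rap1a or K-Ras. Unprocessed and prenylated forms were told apart by their different electrophoretic mobility.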

[4] = molecular target: T1, Protein farnesyltransferase; assay: Inhibition of hDJ2 protein farnesylation; format: functional; method in brief: as §1
[5] = molecular target: T2, Geranylgeranyl transferase type I; assay: Inhibition of Rap1a protein geranylgeranylation in human PSN1 cells; format: functional, cell-based; method in brief: as §1

IC50 [1] [nM] | IC50 [2] [nM] | EC50 [3] [nM] | EC50 [4] [nM] | EC50 [5] [nM] | SMILES
1800 | 10000 |  |  |  | CCC1(c2cccc(Oc3cc(C(=O)c4cncn4C)ccc3C#N)c2)CCCCN(C)C1=O (stereo unspecified)
1.2 | 13 |  |  |  | CCC1(c2cccc(Oc3cc(C(C)(O)c4cncn4C)ccc3C#N)c2)CCCCN(C)C1=O (stereo unspecified)
0.19 | 8 |  |  |  | CCC1(c2cccc(Oc3cc(C(N)c4cncn4C)ccc3C#N)c2)CCCCN(C)C1=O (stereo unspecified)
 | 3.6 | 340 | 2.1 | 470 | CC[C@@]1(c2cccc(Oc3cc([C@](C)(N)c4cncn4C)ccc3C#N)c2)CCCCN(C)C1=O
0.6 | 10 |  |  |  | CCC1(c2cccc(Oc3cc(Cc4cncn4C)ccc3C#N)c2)CCCCN(C)C1=O (stereo unspecified)
0.38 | 5.1 |  |  |  | CCC1(c2cccc(Oc3cc(C(C)(N)c4cncn4C)ccc3C#N)c2)CCCCN(C)C1=O (stereo unspecified)
7.6 | 54 | 8000 | 120 | 3200 | CC[C@]1(c2cccc(Oc3cc([C@@](C)(N)c4cncn4C)ccc3C#N)c2)CCCCN(C)C1=O
13 | 12 |  |  |  | CCC1(c2cccc(Oc3cc(Cc4cnc[nH]4)ccc3C#N)c2)CCCCN(C)C1=O (stereo unspecified)
0.36 | 13 | 230 | 6 | 140 | CC[C@@]1(c2cccc(Oc3cc([C@@](C)(N)c4cncn4C)ccc3C#N)c2)CCCCN(C)C1=O (stereo in doubt)
2 | 17 |  |  |  | CCC1(c2cccc(Oc3cc(C(O)c4cncn4C)ccc3C#N)c2)CCCCN(C)C1=O (stereo unspecified)
3 | 7.2 |  |  |  | CCC1(c2cccc(Oc3cc(Cn4ccnc4)ccc3C#N)c2)CCCCN(C)C1=O (racemic)
1.5 | 4.5 | 1900 | 11 | 720 | CC[C@]1(c2cccc(Oc3cc([C@](C)(N)c4cncn4C)ccc3C#N)c2)CCCCN(C)C1=O (stereo in doubt)

More lines, now with the values behind:

SMILES | IC50 [1] [nM] | IC50 [2] [nM] | EC50 [3] [nM] | EC50 [4] [nM] | EC50 [5] [nM]
CCC1(c2cccc(Oc3cc(Cn4ccnc4)ccc3C#N)c2)CCCCNC1 (stereo unspecified) | 100 | 280 |  |  | 
CCC1(c2cccc(Oc3cc(Cn4ccnc4)ccc3C#N)c2)CCCCN(C(C)=O)C1 (stereo unspecified) | 1.9 | 8.9 |  |  | 
CCC1(c2cccc(Oc3cc(Cn4ccnc4)ccc3C#N)c2)CCCCNC1=O (stereo unspecified) | 1.3 | 20 |  |  | 
CN1CCCC[C@@](CCC(F)(F)F)(c2cccc(Oc3cc([C@](C)(N)c4cncn4C)ccc3C#N)c2)C1=O | 0.19 | 2.5 | 207 | 3.1 | 47
CN1CCCC[C@@](CC2CC2)(c2cccc(Oc3cc([C@](C)(N)c4cncn4C)ccc3C#N)c2)C1=O | 0.3 | 2.1 | 220 | 1.5 | 87
CC[C@@]1(c2cccc(Oc3cc(Cn4ccnc4)ccc3C#N)c2)CCCCN(C)C1=O | 1.4 | 5.8 |  |  | 
CN1CCCC[C@@H](c2cccc(Oc3cc([C@](C)(N)c4cncn4C)ccc3C#N)c2)C1=O | 11 | 92 |  |  | 
N#Cc1ccc(Cn2ccnc2)cc1Oc1cccc(C2CCCCNC2=O)c1 (stereo unspecified) | 41 | 1200 |  |  | 
CCC[C@@]1(c2cccc(Oc3cc([C@](C)(N)c4cncn4C)ccc3C#N)c2)CCCCN(C)C1=O | 0.46 | 2.9 | 100 | 0.9 | 220
CN1CCCC[C@@](C)(c2cccc(Oc3cc([C@](C)(N)c4cncn4C)ccc3C#N)c2)C1=O | 0.41 | 30 | 3730 | 26 | 3990
CN1CCCC[C@@](CCC2CC2)(c2cccc(Oc3cc([C@](C)(N)c4cncn4C)ccc3C#N)c2)C1=O | 0.18 | 0.81 | 1290 | 11 | > 1000
CN1CCCCC(c2cccc(Oc3cc(Cn4ccnc4)ccc3C#N)c2)C1=O (stereo unspecified) | 61 | 560 |  |  | 
CC[C@]1(c2cccc(Oc3cc(Cn4ccnc4)ccc3C#N)c2)CCCCN(C)C1=O | 5.3 | 25 |  |  | 
CCCC[C@@]1(c2cccc(Oc3cc([C@](C)(N)c4cncn4C)ccc3C#N)c2)CCCCN(C)C1=O | 0.12 | 1.4 | 320 | 4 | 250
